Our source for the outcome values is PubChem BioAssay AID624307 (The Scripps Research Institute Molecular Screening Center, 2012).

Activity calls are given as the source filed them.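 How the source made its calls: active means relative luminescence ratio of 1.25 or more at any tested dose; inactive means ratio below 1.25 at every tested dose.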

The nature of this test: increased StAR-luc signal, DAX-1/SF-1 cells – cell-based, luminescence, HEK293, powder samples, assay provider, counter-screen for DAX1 inhibitor project, dose response (AID 624307). The note with it: HEK293 StAR promoter luciferase reporter (DAX-1/SF-1); series mostly up to 100 µM. An outline of the steps:
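Test system: HEK293 transfectants with DAX-1, SF-1 and StAR-luciferase reporter; doses: 100 µM single dose plus three-point 1:2 series from 50 µM; repeats: three replicates; measured by: reporter luminescence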
(In general: Counterscreens check selectivity or assay interference.)
With `COc1ccc(OC)c(C(C)NC(=O)c2ccccc2C)c1` (centres undefined), the compound was called inactive.

Take `O=C(Nc1ccc2c(c1)OCO2)c1ccc(C2SCC(=O)N2Cc2ccco2)cc1` (centres undefined): the outcome was inactive.

Take `COc1ccc(OC)c(C(C)NC(=O)c2ccccc2F)c1` (centres undefined): the compound was classed as inactive.

In the case of `COc1ccc(OC)c(C(C)NC(=O)c2ccc(C)cc2)c1` (centres undefined), the compound was called inactive.

For the compound `COc1ccc(OC)c(C(C)NC(=O)c2c(F)cccc2Cl)c1` (centres undefined), the result was inactive.

Take `COc1cccc(C(=O)NC(C)c2cc(OC)ccc2OC)c1` (centres undefined): the compound was called inactive.

With `COc1cccc(C(=O)Nc2ccc3c(c2)OCCO3)c1`, the result was inactive.

Turning to `COc1ccc(OC)c(C(C)NC(=O)c2cccc(C)c2)c1` (centres undefined), the result was inactive.

On to `O=C(Nc1ccc2c(c1)OCO2)c1cccs1`, for which the call was inactive.

For the compound `Cc1cc(C(=O)Nc2ccc3c(c2)OCO3)cs1`, the result was inactive.

For the compound `COc1ccc(OC)c(C(C)NC(=O)c2ccc(C(C)(C)C)cc2)c1` (centres undefined), the outcome was inactive.

For the compound `CSc1ccccc1C(=O)Nc1ccc2c(c1)OCCO2`, the compound was classed as inactive.

Turning to `COc1ccc(OC)c(C(C)NC(=O)c2ccccc2)c1` (centres undefined), the call was inactive.

On to `CN(C)c1cccc(C(=O)Nc2ccc3c(c2)OCCO3)c1`, for which the compound was classed as inactive.

Consider `Cn1c(=O)n(C)c2cc(C(=O)Nc3ccc4c(c3)OCO4)ccc21`, for which the compound was classed as inactive.

As for `O=C(Nc1ccc2c(c1)OCO2)c1ccc(C2SCC(=O)N2Cc2ccccc2)cc1` (centres undefined), the result was inactive.

As to `COc1ccc(OC)c(C(C)NC(=O)c2ccccc2Cl)c1` (centres undefined), the compound was classed as inactive.

With `O=C(Nc1ccc2c(c1)OCO2)c1ccc2ccccc2c1`, the result was inactive.

Turning to `O=C(Cc1cccs1)Nc1ccc2c(c1)OCO2`, the compound was called inactive.

For `COc1ccc(OC)c(C(C)NC(=O)c2ccc3c(c2)OCCO3)c1` (centres undefined), the compound was classed as inactive.

`O=C(Nc1ccc2c(c1)OCCO2)c1ccc2ccccc2c1`: the result was inactive.

`COc1ccc(OC)c(C(C)NC(=O)c2cccc(F)c2)c1` (centres undefined): the outcome was inactive.

As for `Cn1c(=O)n(C)c2cc(C(=O)Nc3ccc4c(c3)OCCO4)ccc21`, the call was inactive.

As for `COc1ccc(OC)c(C(C)NC(=O)c2cccc3ccccc23)c1` (centres undefined), the outcome was inactive.

Consider `CSc1ccccc1C(=O)Nc1ccc2c(c1)OCO2`, for which the result was inactive.

For the compound `COc1ccc(OC)c(C(C)NC(=O)c2ccc(Cl)cc2)c1` (centres undefined), the compound was classed as inactive.

For `Cc1occc1C(=O)Nc1ccc2c(c1)OCO2`, the compound was classed as inactive.

Take `COc1cccc(C(=O)Nc2ccc3c(c2)OCO3)c1`: the call was inactive.

`COc1ccc(OC)c(C(C)NC(=O)c2ccc(F)cc2)c1` (centres undefined): the result was inactive.
